In ChEMBL document CHEMBL1649277, “Inhibition of herpesvirus replication by 5-substituted 4'-thiopyrimidine nucleosides” (Antimicrob Agents Chemother, 2009):
The source made the active and inactive calls. The calls are words filed in the database; no cut-off is given here.

How the values were obtained:
Human alphaherpesvirus 1 [1] = assay: Antiviral activity against HSV1 E377 infected in HFF after 3 days by plaque reduction assay; format: functional, organism-based; details: Human alphaherpesvirus 1, E377, 72 h
How it was run: (§1)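 Confluent HFF monolayers (passage <10) were infected in triplicate wells at 20–30 plaques per well, with 1 h adsorption and rocking every 15 min. Six serial dilutions (top 100 μM) were made in MEM with 2% FBS and pooled human immunoglobulin. Cells were incubated 3 days and stained with crystal violet. Plaques were counted, and EC50 was interpolated from plaque reduction.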

Human betaherpesvirus 5 [2] = assay: Antiviral activity against human cytomegalovirus AD169 infected in HFF after 8 to 10 days by plaque reduction assay; format: functional, organism-based; details: Human betaherpesvirus 5, AD169
How it was run: (§2)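 Plaque reduction on confluent HFF monolayers in triplicate wells: 1 h adsorption, then six serial compound dilutions (top 100 μM) in MEM with 2% FBS, no immunoglobulin. Incubation was 8 days for HCMV and 10 days for VZV. Plaques were stained with 0.017% neutral red in PBS and counted microscopically. EC50 was interpolated at 50% plaque reduction.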

Human alphaherpesvirus 3 = assay: Antiviral activity against VZV Ellan infected in HFF after 8 to 10 days by plaque reduction assay; format: functional, organism-based; details: Human alphaherpesvirus 3, Ellan; how it was run: as §2
[3] = Antiviral activity against Human herpesvirus 6 GS infected in human HSB2 cells assessed as inhibition of viral replication after 7 days; format: functional, cell-based, Human herpesvirus 6 (strain GS); details: Human betaherpesvirus 6A, HSB2, 168 h
How it was run: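 HSB-2 cells, 2 × 10^4 per well in RPMI 1640 with 10% FBS, received compound dilutions in triplicate wells. Cells were infected with HHV-6A strain GS and kept 7 days at 37°C. Total DNA was denatured and immobilized on nylon membrane. Viral DNA was then measured by digoxigenin-labeled probe hybridization and anti-hapten antibody detection with densitometric quantitation.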

[4] = Cytotoxicity against human Akata cells after 3 days by MTS assay; format: cell-based
How it was run: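 Akata cells were plated as for the EBV assay but not induced with anti-IgG. Viability was read at the same time as the antiviral endpoint: MTS was added, plates incubated 4 h at 37°C, and formazan absorbance read at 490 nm. Medium-only control wells were included. CC50 was the concentration reducing viable cells by 50%.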

[5] = Cytotoxicity against human BCBL1 cells after 3 days by MTS assay; format: cell-based
[6] = Selectivity index, ratio of CC50 for HFF to EC50 for […] infected in HFF
[7] = Selectivity index, ratio of CC50 for HFF to EC50 for human cytomegalovirus AD169 infected in HFF
[8] = Selectivity index, ratio of CC50 for HFF to EC50 for VZV Ellan infected in HFF
[9] = Selectivity index, ratio of CC50 for human Akata cells to EC50 for Epstein-Barr virus infected in human Akata cells; format: toxicity, cell-based; details: read-out: Ratio CC50/EC50
[10] = Selectivity index, ratio of CC50 for human HSB2 cells to EC50 for Human herpesvirus 6 GS infected in human HSB2 cells; format: toxicity, cell-based; details: read-out: Ratio CC50/EC50
[11] = Selectivity index, ratio of CC50 for human BCBL1 cells to EC50 for Human herpesvirus 8 infected in human BCBL1 cells; format: toxicity, cell-based; details: read-out: Ratio CC50/EC50
Human alphaherpesvirus 1 [12] = assay: Antiviral activity against HSV1 DM2.1 harboring frameshift mutation in TK infected in HFF after 3 days by plaque reduction assay; format: functional, organism-based; details: Human alphaherpesvirus 1, DM2.1, 72 h; how it was run: as §1
Human alphaherpesvirus 1 [13] = assay: Antiviral activity against HSV1 PAA5 harboring polymerase R842S mutant gene infected in HFF after 3 days by plaque reduction assay; format: functional, organism-based; details: Human alphaherpesvirus 1, PAA5, 72 h; how it was run: as §1
Human alphaherpesvirus 1 [14] = assay: Antiviral activity against HSV1 B-2006 harboring frameshift mutation at Q185 in TK infected in HFF after 3 days by plaque reduction assay; format: functional, organism-based; details: Human alphaherpesvirus 1, B-2006, 72 h; how it was run: as §1
Human alphaherpesvirus 2 [15] = assay: Antiviral activity against HSV2 13077 harboring TK R223H mutant gene infected in HFF after 3 days by plaque reduction assay; format: functional, organism-based; details: Human alphaherpesvirus 2, 13077, 72 h; how it was run: as §1
Human alphaherpesvirus 2 [16] = assay: Antiviral activity against HSV2 11680 harboring TK R223H mutant gene infected in HFF after 3 days by plaque reduction assay; format: functional, organism-based; details: Human alphaherpesvirus 2, 11680, 72 h; how it was run: as §1
Human betaherpesvirus 5 [17] = assay: Antiviral activity against human cytomegalovirus RC314 harboring UL97 K355M mutant gene infected in HFF after 8 to 10 days by plaque reduction assay; format: functional, organism-based; details: Human betaherpesvirus 5, RC314
How it was run: (§3)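 Plaque reduction in confluent HFF with six serial dilutions (top 100 μM) and no immunoglobulin added. Virus was adsorbed 1 h on triplicate wells. Cells were incubated 8 days, stained with 0.017% neutral red in PBS, and plaques counted. EC50 is the concentration reducing plaque number by 50%.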

Human betaherpesvirus 5 [18] = assay: Antiviral activity against human cytomegalovirus 1117 harboring UL54 K513N mutant gene infected in HFF after 8 to 10 days by plaque reduction assay; format: functional, organism-based; details: Human betaherpesvirus 5, 1117; how it was run: as §3
Human betaherpesvirus 5 [19] = assay: Antiviral activity against human cytomegalovirus VR4955 harboring UL54 T700A mutant gene infected in HFF after 8 to 10 days by plaque reduction assay; format: functional, organism-based; details: Human betaherpesvirus 5, VR4955; how it was run: as §3
Human betaherpesvirus 5 [20] = assay: Antiviral activity against human cytomegalovirus PFAB300 harboring UL54 L724V mutant gene infected in HFF after 8 to 10 days by plaque reduction assay; format: functional, organism-based; details: Human betaherpesvirus 5, PFAB300; how it was run: as §3
Human alphaherpesvirus 2 [21] = assay: Antiviral activity against 4'-thioIDU-resistant HSV2 infected in HFF after 3 days by plaque reduction assay; format: functional, organism-based; details: Human alphaherpesvirus 2, 72 h; how it was run: as §1
Human alphaherpesvirus 2 [22] = assay: Selectivity ratio of EC50 for 4'-thioIDU-resistant HSV2 infected in HFF to EC50 for HSV2 MS infected in HFF; format: functional
Human alphaherpesvirus 2 [23] = assay: Antiviral activity against HSV2 infected in BALB/c mouse assessed as virus-induced mortality rate at […], po BID administered 24 hrs post infection; format: functional
Human alphaherpesvirus 2 [24] = assay: Antiviral activity against HSV2 infected in BALB/c mouse assessed mean time to virus-induced death at […], po BID administered 24 hrs post infection; format: functional
Human alphaherpesvirus 2 [25] = assay: Antiviral activity against HSV2 infected in BALB/c mouse assessed as virus-induced mortality rate at 10 mg/kg, po BID administered 48 hrs post infection; format: functional
Human alphaherpesvirus 2 [26] = assay: Antiviral activity against HSV2 infected in BALB/c mouse assessed mean time to virus-induced death at […], po BID administered 48 hrs post infection; format: functional
Human alphaherpesvirus 2 [27] = assay: Antiviral activity against HSV2 infected in BALB/c mouse assessed mean time to virus-induced death at 30 mg/kg, po BID administered 72 hrs post infection; format: functional
Human alphaherpesvirus 2 [28] = assay: Antiviral activity against HSV2 MS infected in HFF assessed as inhibition of viral DNA synthesis-associated incorporation in DNA by immunofluorescence assay; format: functional, organism-based
How it was run: (§4)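 HFF on coverslips were infected with HSV-2 MS or the resistant isolate (MOI 0.2 PFU/cell) for 48 h. Cells were pulsed with BrdUrd or 10 μM test compound for 30 min before fixation. Incorporation was detected with a cross-reacting anti-BrdUrd monoclonal antibody, infected cells with anti-155-kDa nucleocapsid antibody, and nuclei with DAPI.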

Human alphaherpesvirus 2 [29] = assay: Antiviral activity against 4'-thioIDU-resistant HSV2 infected in HFF assessed as inhibition of viral DNA synthesis-associated incorporation in DNA by immunofluorescence assay; format: functional, organism-based; how it was run: as §4

Structure (SMILES): O=c1[nH]c(=O)n([C@H]2C[C@H](O)[C@@H](CO)S2)cc1I
- EC50 (Human alphaherpesvirus 1 [1]): 1.2 µM
- EC50 (Human betaherpesvirus 5 [2]): 5.85 µM
- EC50 (Human alphaherpesvirus 3): 2 µM
- EC50 [3]: > 100 µM
- CC50 at 72 h [4]: 0.68 µM
- CC50 at 72 h [5]: 14 µM
- Ratio CC50/EC50 [6]: > 1250
- Ratio CC50/EC50 [7]: >17
- Ratio CC50/EC50 [8]: 35
- selectivity ratio [9]: < 4.3
- selectivity ratio [10]: 1
- selectivity ratio [11]: < 3.6
- EC50 (Human alphaherpesvirus 1 [12]): > 444 µM
- EC50 (Human alphaherpesvirus 1 [13]): 28 µM
- EC50 (Human alphaherpesvirus 1 [14]): > 444 µM
- EC50 (Human alphaherpesvirus 2 [15]): > 343 µM
- EC50 (Human alphaherpesvirus 2 [16]): 246 µM
- EC50 (Human betaherpesvirus 5 [17]): 6.5 µM
- EC50 (Human betaherpesvirus 5 [18]): 4.4 µM
- EC50 (Human betaherpesvirus 5 [19]): 8 µM
- EC50 (Human betaherpesvirus 5 [20]): 25 µM
- EC50 (Human alphaherpesvirus 2 [21]): 57 µM
- Ratio EC50 (Human alphaherpesvirus 2 [22]): 108
- Activity (Human alphaherpesvirus 2 [23]): 100%
- Time (Human alphaherpesvirus 2 [24]): 8.2 days
- Activity (Human alphaherpesvirus 2 [25]): 73%
- Time (Human alphaherpesvirus 2 [26]): 9.4 days
- Time (Human alphaherpesvirus 2 [27]): 11.7 days
- inhibition (Human alphaherpesvirus 2 [28]): Active
- inhibition (Human alphaherpesvirus 2 [29]): inactive
